Source: ChEMBL document CHEMBL1157027, “The identification of 8,9-dimethoxy-5-(2-aminoalkoxy-pyridin-3-yl)-benzo[c][2,7]naphthyridin-4-ylamines as potent inhibitors of 3-phosphoinositide-dependent kinase-1 (PDK-1)” (Eur J Med Chem, 2010)

Tests used:
[1] = Inhibition of PKA
Outline: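 PKA activity was measured with the Z'-LYTE kinase assay, run per the manufacturer's protocol at 100 uM ATP. IC50 values are given in nM.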

[2] = biological target: RAC-alpha serine/threonine-protein kinase (Homo sapiens, UniProt P31749); test: Inhibition of AKT
Sequence of RAC-alpha serine/threonine-protein kinase (P31749 whole entry): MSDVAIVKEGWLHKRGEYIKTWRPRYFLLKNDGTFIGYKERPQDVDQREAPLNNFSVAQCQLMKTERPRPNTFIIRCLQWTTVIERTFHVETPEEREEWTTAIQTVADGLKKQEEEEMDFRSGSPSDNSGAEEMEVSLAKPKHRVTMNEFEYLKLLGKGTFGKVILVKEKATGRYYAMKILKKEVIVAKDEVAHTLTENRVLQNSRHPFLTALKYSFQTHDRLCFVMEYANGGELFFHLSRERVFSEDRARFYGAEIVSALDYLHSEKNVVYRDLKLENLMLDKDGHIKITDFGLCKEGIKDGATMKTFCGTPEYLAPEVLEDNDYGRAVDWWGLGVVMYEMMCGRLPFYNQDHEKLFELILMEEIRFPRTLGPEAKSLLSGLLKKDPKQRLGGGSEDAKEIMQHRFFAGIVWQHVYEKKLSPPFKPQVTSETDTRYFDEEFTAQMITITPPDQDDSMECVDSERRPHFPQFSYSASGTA

[3] = biological target: T1, 3-phosphoinositide-dependent protein kinase 1 (Homo sapiens, UniProt O15530); test: Inhibition of human GST-tagged-PDK1 expressed in HEK293 cells; format: cell-based
T1 sequence (O15530 whole entry): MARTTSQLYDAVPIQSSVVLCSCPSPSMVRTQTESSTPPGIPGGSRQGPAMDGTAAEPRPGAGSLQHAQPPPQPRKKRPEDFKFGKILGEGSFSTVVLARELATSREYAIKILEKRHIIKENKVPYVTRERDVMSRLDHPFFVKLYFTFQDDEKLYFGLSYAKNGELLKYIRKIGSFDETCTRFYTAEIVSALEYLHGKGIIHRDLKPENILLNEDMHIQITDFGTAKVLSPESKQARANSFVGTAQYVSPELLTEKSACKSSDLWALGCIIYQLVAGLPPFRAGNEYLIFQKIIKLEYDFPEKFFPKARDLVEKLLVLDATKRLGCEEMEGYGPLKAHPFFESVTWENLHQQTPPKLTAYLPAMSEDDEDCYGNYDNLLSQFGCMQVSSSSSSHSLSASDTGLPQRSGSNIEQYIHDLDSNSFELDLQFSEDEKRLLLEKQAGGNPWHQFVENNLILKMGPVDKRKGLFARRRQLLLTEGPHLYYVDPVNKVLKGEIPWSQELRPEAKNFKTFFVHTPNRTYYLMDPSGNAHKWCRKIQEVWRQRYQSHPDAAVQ

[4] = biological target: Ribosomal protein S6 kinase beta-1 (Homo sapiens, UniProt P23443); test: Inhibition of p70S6K
Sequence of Ribosomal protein S6 kinase beta-1 (P23443 whole entry): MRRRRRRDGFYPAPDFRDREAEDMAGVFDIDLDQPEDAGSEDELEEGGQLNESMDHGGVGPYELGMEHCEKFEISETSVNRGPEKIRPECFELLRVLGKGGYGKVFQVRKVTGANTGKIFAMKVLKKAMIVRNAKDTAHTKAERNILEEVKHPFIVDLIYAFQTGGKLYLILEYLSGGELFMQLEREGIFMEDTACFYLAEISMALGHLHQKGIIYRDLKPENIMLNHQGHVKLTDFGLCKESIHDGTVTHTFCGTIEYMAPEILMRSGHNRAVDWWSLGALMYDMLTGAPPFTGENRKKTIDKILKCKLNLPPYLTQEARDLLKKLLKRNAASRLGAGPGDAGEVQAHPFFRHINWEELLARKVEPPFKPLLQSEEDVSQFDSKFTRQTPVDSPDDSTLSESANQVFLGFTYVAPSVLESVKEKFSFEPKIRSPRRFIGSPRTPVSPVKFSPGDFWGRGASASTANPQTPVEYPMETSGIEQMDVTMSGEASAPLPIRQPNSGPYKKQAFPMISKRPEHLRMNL

| IC50 [1] | IC50 [2] | IC50 [3] | IC50 [4] | Compound |
| --- | --- | --- | --- | --- |
| 113 nM | 905 nM | 14 nM | 219 nM | COc1cc2ncc3c(N)nc(-c4cncc(OC[C@@H](N)CC(C)C)c4)cc3c2cc1OC |
| 32 nM | 183 nM |  | 21 nM | COc1cc2ncc3c(N)nc(-c4cncc(OC[C@@H](N)Cc5ccc(F)cc5)c4)cc3c2cc1OC |
| 138 nM | 1750 nM | 9 nM | 343 nM | COc1cc2ncc3c(N)nc(-c4cncc(OC[C@@H](N)Cc5ccncc5)c4)cc3c2cc1OC |
| 36 nM | 251 nM |  |  | COc1cc2ncc3c(N)nc(-c4cncc(OC[C@H](N)Cc5ccc(F)cc5)c4)cc3c2cc1OC |
| 385 nM | 1390 nM | 18 nM | 443 nM | COc1cc2ncc3c(N)nc(-c4cncc(OC[C@H](N)CC(C)C)c4)cc3c2cc1OC |
| 59 nM | 422 nM |  | 216 nM | CC[C@H](N)COc1cncc(-c2cc3c(cnc4cc(OC)c(OC)cc43)c(N)n2)c1 |
| 45 nM | 318 nM | 3 nM | 72 nM | CC[C@@H](N)COc1cncc(-c2cc3c(cnc4cc(OC)c(OC)cc43)c(N)n2)c1 |
| 120 nM | 1320 nM |  |  | COc1cc2ncc3c(N)nc(-c4cncc(OC[C@H](N)Cc5c[nH]c6ccccc56)c4)cc3c2cc1OC |
| 142 nM |  |  |  | COc1cc2ncc3c(N)nc(-c4cncc(OC[C@H](N)Cc5cccc(C(F)(F)F)c5)c4)cc3c2cc1OC |
| 123 nM |  |  |  | COc1cc2ncc3c(N)nc(-c4cncc(OC[C@H](C)N)c4)cc3c2cc1OC |
| 66 nM | 402 nM |  | 80 nM | COc1cc2ncc3c(N)nc(-c4cncc(OCCN)c4)cc3c2cc1OC |
| 54 nM | 302 nM |  | 77 nM | COc1cc2ncc3c(N)nc(-c4cncc(OC[C@@H](N)Cc5c[nH]c6ccccc56)c4)cc3c2cc1OC |
| 86 nM |  | 3 nM |  | COc1cc2ncc3c(N)nc(-c4cncc(OC[C@@H](C)N)c4)cc3c2cc1OC |
| 41 nM |  |  |  | COc1cc2ncc3c(N)nc(-c4cncc(OC[C@@H](N)Cc5ccc(Cl)c(Cl)c5)c4)cc3c2cc1OC |
| 18 nM | 78 nM |  |  | COc1cc2ncc3c(N)nc(-c4cncc(OC[C@@H](N)Cc5cccc(Cl)c5)c4)cc3c2cc1OC |
| 77 nM | 261 nM |  | 107 nM | COc1cc2ncc3c(N)nc(-c4cncc(OC[C@@H](N)Cc5ccccc5)c4)cc3c2cc1OC |
| < 31 nM | 259 nM |  |  | COc1cc2ncc3c(N)nc(-c4cncc(OC[C@H](N)Cc5ccccc5)c4)cc3c2cc1OC |
| 68 nM | 209 nM |  | 182 nM | COc1cc2ncc3c(N)nc(-c4cncc(OC[C@@H](N)Cc5cccc(C(F)(F)F)c5)c4)cc3c2cc1OC |
| 79 nM | 793 nM |  |  | COc1cc2ncc3c(N)nc(-c4cncc(OC[C@@H](N)Cc5ccccc5Cl)c4)cc3c2cc1OC |
